Efflux pump inh: inhibitors of Candida antifungal efflux pumps expressed in yeast. S. cerevisiae Candida pump triplex, Nile Red efflux. inhibition, % at 10 µM. 0.44% of 330,000 active;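 active = plate passing quality check with inhibition over a set limit, or well fluorescence over plate mean plus 4 SD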;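 also: Nile Red retained in pooled yeast measured as flow cytometry median fluorescence; 0% = buffer negative control and 100% = Enniatin B positive control; higher means more Nile Red kept so more efflux inhibition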
Cardiac RTF inh: cardiac RTF calcium desensitization; P19429+P45379; IANBD-labeled cardiac RTF, Ca2+ fluorescence; inhibition, % at 7.15 µM; 0.12% of 340,000 active;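 active = inhibition above the mean inhibition of all tested compounds plus 3 SD, cut at about 17% in these data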;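 also: assay run at fixed EC70 calcium of 1.6 mM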
ARNT-TACC3 inh: ARNT/TACC3 interaction disruption; Q9Y6A5; AlphaScreen His-ARNT PAS-B/GST-TACC3 binding, luminescence; TACC3 fragment carries E629A point mutation; inhibition, % at 9.99 µM; 0.66% of 390,000 active;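 active = mean inhibition of replicates at least 50% and at least half of replicates each reaching 50%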;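 also: 0% = complete ARNT plus TACC3 wells and 100% = ARNT alone without TACC3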
UCH37 inh: blocks the human deubiquitinase UCH37; Q9Y5K5; purified proteasome/UCH37, Ub-AMC cleavage fluorescence; inhibition, % (test concentration not listed); 0.33% of 330,000 active; AID 588478;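 active = mean inhibition over replicate wells above about 20%, limit read from the data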;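 also: 0% = compound-free wells with enzyme and 100% = wells lacking proteasome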
Target sequence (Q9Y5K5 whole entry, looked up): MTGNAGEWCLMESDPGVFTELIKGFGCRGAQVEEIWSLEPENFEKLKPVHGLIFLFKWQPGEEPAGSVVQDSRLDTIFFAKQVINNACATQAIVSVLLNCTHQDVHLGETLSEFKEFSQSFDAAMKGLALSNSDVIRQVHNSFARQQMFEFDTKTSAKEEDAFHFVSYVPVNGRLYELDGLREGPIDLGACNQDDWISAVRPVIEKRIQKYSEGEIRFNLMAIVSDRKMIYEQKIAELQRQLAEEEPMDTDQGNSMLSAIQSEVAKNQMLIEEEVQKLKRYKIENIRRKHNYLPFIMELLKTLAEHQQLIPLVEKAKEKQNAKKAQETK
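Reagent: Ub-AMC substrate; assay system: Proteasome-associated human UCH37 deubiquitinase; controls: no-proteasome and no-compound wells; read-out: % inhibition of Ub-AMC cleavage fluorescence; timing: 30 min preincubation with enzyme, 25 min cleavage at room temperature; signal: AMC fluorescence from Ub-AMC cleavage, excitation 355 nm, emission 460 nm; buffer or medium: Tris-HCl pH 7.4 plus ovalbumin, ATP-MgCl2, DTT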
RTF Ca sens act: increases calcium sensitivity of human cardiac regulated thin filaments; IANBD-labeled TnC RTF fluorescence at EC20 calcium; 0% EC20 calcium, 100% full calcium; activation, % at 7.2 µM; 0.24% of 340,000 active; AID 493008;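 active = activation above the mean over all tested compounds plus 3 SD, cut at about 30% in these data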;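 also: rise in fluorescence read as greater calcium sensitivity of cardiac thin filaments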
SUMO Mot1 rescue: SUMOylation pathway inhibition by Mot1-301 growth rescue; AID 2716; 1% of 320,000 active; S. cerevisiae Mot1-301 growth rescue, ATP luminescence, 38.5C; percent above DMSO median, 100 means doubled; growth rescue, % at 18.8 µM;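 active = every valid replicate shows activation above 250% relative to neutral control wells; inactive = the rest, any valid replicate at or below 250%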;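 also: OY570 slx delta 5 strain wells were the positive control but not used for scaling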
Yeast cmpd fluor: counter-screen for efflux pump inhibitors: compound fluorescence; fluorescence ratio to DMSO, % at 10 µM; 4% of 1,700 active; AID 588517; S. cerevisiae AD/pABC3, flow cytometry; shares compounds with Efflux pump inh;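 active = fluorescence ratio to DMSO above its plate's cutoff, the plate mean ratio plus 5 SD, cut at about 210% in these data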;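 also: unstained yeast with no Nile Red so the signal is compound autofluorescence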
Mdr1 pump inh: inhibitors of Candida albicans Mdr1 efflux pump | inhibition, % at 10 µM | 1% of 1,700 active | shares compounds with Efflux pump inh | S. cerevisiae AD/CaMDR1, Nile Red efflux, flow cytometry; in the data active = inhibition above about 26%;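 also: 0% = DMSO vehicle and 100% = reference inhibitor; higher means more Nile Red retained so more efflux inhibition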
CaCdr2 efflux inh: Candida Cdr2 efflux pump inhibition; shares compounds with Efflux pump inh; AID 588520; S. cerevisiae AD/CaCDR2, Nile Red retention, flow cytometry; 4% of 1,700 active; Nile Red retention ratio vs DMSO, % at 10 µM; in the data active = Nile Red retention ratio vs DMSO above about 190%;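 also: higher ratio means more blocking of Cdr2 efflux of the dye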
Cdr1 pump inh: inhibitors of Candida albicans Cdr1 efflux pump; 1% of 1,700 active; S. cerevisiae AD/CaCDR1, Nile Red efflux, flow cytometry; AID 588522; shares compounds with Efflux pump inh; inhibition, % at 10 µM;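 active = inhibition above the screen-wide mean plus twice its standard deviation, cut at about 32% in these data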
* hit, by the source's call. In the library only some 2.1% were active in any assay of this set; here they are far more common.

`CCOC(=O)c1cc2sccc2n1CC(=O)c1ccc2c(c1)OCCO2` gave Efflux pump inh 0.5*, Cardiac RTF inh -1, ARNT-TACC3 inh -4, UCH37 inh 2, RTF Ca sens act -2, SUMO Mot1 rescue -31, Yeast cmpd fluor 102, Mdr1 pump inh 0, CaCdr2 efflux inh 95 and Cdr1 pump inh 0.
Screening O=C(CN1C(=O)CCSc2ccccc21)Nc1ccc2c(c1)OCO2 returned Efflux pump inh 0, Cardiac RTF inh -4, ARNT-TACC3 inh 11, UCH37 inh 4, RTF Ca sens act -1, SUMO Mot1 rescue 0, Yeast cmpd fluor 95, Mdr1 pump inh 0, CaCdr2 efflux inh 107 and Cdr1 pump inh 0.
`COCCCNC(=S)Nc1cc(C)c(C)cc1C` gave Efflux pump inh 0, Cardiac RTF inh -2, ARNT-TACC3 inh 2, UCH37 inh 6, RTF Ca sens act 8 and SUMO Mot1 rescue 14.
COc1cccc(C=Nn2c(-c3cc(C)[nH]n3)n[nH]c2=S)c1OC was read as UCH37 inh 2.
`Cc1c(C=NNC(=O)C(C)(C)Oc2ccc(Cl)cc2)cnn1C` gave UCH37 inh -2.
Cc1ccc(NC(=S)NCc2cccn2C)cc1 was read as Efflux pump inh 1.2*, Cardiac RTF inh -18, ARNT-TACC3 inh -2, UCH37 inh 1, RTF Ca sens act 4, SUMO Mot1 rescue -14, Yeast cmpd fluor 105, Mdr1 pump inh 0, CaCdr2 efflux inh 94 and Cdr1 pump inh 0.
O=c1[nH]c(N2CCOCC2)nc2ncn(Cc3ccccc3)c12 was read as Efflux pump inh 0, Cardiac RTF inh 0, ARNT-TACC3 inh -11, UCH37 inh 2, RTF Ca sens act -3 and SUMO Mot1 rescue 6.
`CC(=NNc1nc(C)cc(C)n1)c1ccc(N2CCOCC2)cc1` gave UCH37 inh 6.
For CSc1nnnn1-c1ccc(C)c(Cl)c1 the results were Efflux pump inh 14*, Cardiac RTF inh 0, UCH37 inh 3, RTF Ca sens act 3, SUMO Mot1 rescue -6, Yeast cmpd fluor 100, Mdr1 pump inh 0, CaCdr2 efflux inh 108 and Cdr1 pump inh 0.
For COc1ccc(C(=O)NCCCn2ccnc2)cc1 the results were Efflux pump inh 0, Cardiac RTF inh 0, ARNT-TACC3 inh -14, UCH37 inh 0, RTF Ca sens act -3 and SUMO Mot1 rescue 1.
`Cc1ccc(C)c(-c2cc(C(=O)Nc3sc(C)c(C)c3C(N)=O)c3ccccc3n2)c1` gave Efflux pump inh 0, Cardiac RTF inh -3, ARNT-TACC3 inh 0, UCH37 inh 1, RTF Ca sens act 2, SUMO Mot1 rescue -5, Yeast cmpd fluor 98, Mdr1 pump inh 0, CaCdr2 efflux inh 104 and Cdr1 pump inh 0.
O=S(=O)(c1cccc2nonc12)N1CCN(c2ccccc2F)CC1 was read as Efflux pump inh 1.1*, Cardiac RTF inh 4, ARNT-TACC3 inh -18, UCH37 inh 3, RTF Ca sens act -5, SUMO Mot1 rescue 0, Yeast cmpd fluor 98, Mdr1 pump inh 0, CaCdr2 efflux inh 101 and Cdr1 pump inh 0.
`Cn1c(=Nc2ccccc2)sc2ccccc21` gave Efflux pump inh 0, Cardiac RTF inh -1, ARNT-TACC3 inh 9, UCH37 inh 2, RTF Ca sens act -3 and SUMO Mot1 rescue 40.
For Clc1ccc(-c2n[nH]c3c2CCCC3)cc1 the results were Efflux pump inh 0, Cardiac RTF inh 1, ARNT-TACC3 inh -5, UCH37 inh 7, RTF Ca sens act 5 and SUMO Mot1 rescue 25.
Screening Nc1c(-c2ccccc2)cnc2ncnn12 returned Efflux pump inh 1.7*, Cardiac RTF inh -10, ARNT-TACC3 inh 5, UCH37 inh 1, RTF Ca sens act 6, SUMO Mot1 rescue 1, Yeast cmpd fluor 97, Mdr1 pump inh 0, CaCdr2 efflux inh 91 and Cdr1 pump inh 0.
For O=C(NCCCN1CCN(c2ccccc2F)CC1)Nc1ccc(F)cc1 the results were Efflux pump inh 0, Cardiac RTF inh -1, ARNT-TACC3 inh 6, UCH37 inh 2, RTF Ca sens act -4 and SUMO Mot1 rescue -2.
CCCCCc1ccc(OCCCC[n+]2ccccc2)c(CCCCC)c1 was read as Efflux pump inh 0, Cardiac RTF inh 4, UCH37 inh 9, RTF Ca sens act -2 and SUMO Mot1 rescue 88.
Screening CC(Cn1nc([N+](=O)[O-])cc1C)=NNC(=O)COc1ccc(Cl)cc1Cl returned UCH37 inh 3.
Screening CN(CC(=O)NCCCn1ccnc1)S(=O)(=O)c1ccc(Cl)cc1 returned Efflux pump inh 1, Cardiac RTF inh -5, ARNT-TACC3 inh 9, UCH37 inh 1, RTF Ca sens act 2 and SUMO Mot1 rescue -6.
COc1cc(N)ccc1Cc1ccc(N)cc1OC was read as Efflux pump inh 0.5*, Cardiac RTF inh -8, ARNT-TACC3 inh 0, UCH37 inh 1, RTF Ca sens act -5, SUMO Mot1 rescue -4, Yeast cmpd fluor 101, Mdr1 pump inh 0, CaCdr2 efflux inh 114 and Cdr1 pump inh 0.
Screening O=C(c1cn(-c2ccccc2)nc1-c1ccc(F)cc1)N1CCCCC1 returned Efflux pump inh 11*, Cardiac RTF inh -8, ARNT-TACC3 inh -3, UCH37 inh 0, RTF Ca sens act 4, SUMO Mot1 rescue -5, Yeast cmpd fluor 110, Mdr1 pump inh 0, CaCdr2 efflux inh 119 and Cdr1 pump inh 0.
`Cn1cc(C(=O)NN=C/C(Br)=C\c2ccccc2)ccc1=O` gave UCH37 inh 0.
Screening Cc1ccc(S(=O)(=O)N2CCC(C(=O)N[C@@H](C)C(=O)Nc3ccc(F)cc3)CC2)cc1 returned Efflux pump inh 0.8*, Cardiac RTF inh -6, UCH37 inh 1, RTF Ca sens act 3, SUMO Mot1 rescue -12, Yeast cmpd fluor 112, Mdr1 pump inh 0, CaCdr2 efflux inh 119 and Cdr1 pump inh 0.

Bioassay records from PubChem.
